TAAR1 agonist – human TAAR1 agonism. 0.99% of 360,000 active. Q96RJ0. activation, % at 3 µM. AID 624467. CHO RD-HGA16 TAAR1, Fluo-8 calcium fluorescence; vehicle wells 0%, saturating PEA agonist 100%;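 active = activation above the mean activation of all test compounds in the run plus 3 SD, cut at about 38% in these data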
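Test system: RD-HGA16 (CHO) cells co-expressing Gα16 and hTAAR1; dosing: one-point dosing at 3 µM (nominal); timing: 17-24 h seeding, 75 min 37 °C dye, 30 min RT; signal: kinetic Fluo-8 calcium fluorescence; read-out basis: % activation relative to PEA EC100 response; controls: DMSO and PEA EC100; replicates: n 1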
V1aR counter – counter-screen for oxytocin receptor agonists: human V1a receptor agonists | CHO-V1R cells, Fluo-8 calcium fluorescence, agonist mode; 0% DMSO, 100% 3 nM vasopressin | activation, % at 3 µM | 0.25% of 320,000 active;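 active = activation above the mean activation of all tested compounds plus 3 SD, per screening run, cut at about 20% in these data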;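 note: signal is peak over basal fluorescence ratio across a 100 second FLIPR read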
Target sequence (P37288 whole entry, looked up): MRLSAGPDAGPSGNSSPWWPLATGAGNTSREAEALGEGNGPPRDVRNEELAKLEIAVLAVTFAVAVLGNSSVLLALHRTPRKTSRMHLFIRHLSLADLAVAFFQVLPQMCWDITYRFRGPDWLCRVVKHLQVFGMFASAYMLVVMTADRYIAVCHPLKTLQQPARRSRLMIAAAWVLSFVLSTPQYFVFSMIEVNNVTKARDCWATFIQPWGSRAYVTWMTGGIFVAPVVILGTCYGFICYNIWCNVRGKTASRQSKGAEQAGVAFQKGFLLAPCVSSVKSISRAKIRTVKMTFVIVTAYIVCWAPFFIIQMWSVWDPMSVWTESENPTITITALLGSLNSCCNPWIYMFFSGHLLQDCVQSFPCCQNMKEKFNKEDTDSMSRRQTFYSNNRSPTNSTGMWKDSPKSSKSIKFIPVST
OXTR potentiator – potentiators of human oxytocin receptor; AID 2445; CHO-OTR cells, Fluo-8 calcium fluorescence, potentiator mode; 0% = oxytocin EC15, 100% = EC100; 0.061% of 320,000 active; P30559; activation, % at 3 µM;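 active = activation above that plate's cutoff, the mean activation of tested compounds plus 3 SD, cut at about 6.6% in these data, passing the limit was not always enough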;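 note: 100% uses oxytocin at 75 nM as the full agonist control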
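Material: human OTR in CHO cells. Compound: 3.0 µM, one dose. Timing: compound 6 min at room temperature before oxytocin, 100 s read. Evaluation: % activation of max/min ratio relative to oxytocin controls. Replication: single well per compound, singlicate. Signal: Fluo-8 calcium dye fluorescence.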
TAAR1 antagonist – human TAAR1 antagonism; Q96RJ0; CHO RD-HGA16 TAAR1, Fluo-8 calcium fluorescence, antagonist; inhibition, % at 3 µM; 1.5% of 360,000 active;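 active = inhibition above a per-plate cutoff, the mean inhibition of test compounds on that plate plus 3 SD, cut at about 49% in these data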;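 note: 0% = DMSO plus EC80 beta-PEA response and 100% = DMSO alone without agonist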
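Assay system: RD-HGA16 CHO cells with stable hTAAR1 and Gα16 / Reagent: EC80 β-phenethylamine stimulus / Doses: 3 µM, single point / Timing: dye loading 75 min at 37 °C, then 30 min room temperature / Measured by: Fluo-8 intracellular calcium dye fluorescence, real-time kinetic reads / Controls: vehicle wells and EC80 agonist wells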
OXTR agonist – human OXTR agonism; CHO-OTR cells, Fluo-8 calcium fluorescence; normalized: DMSO 0%, oxytocin 100%; activation, % at 3 µM; 0.32% of 320,000 active; AID 2435;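 active = activation above the mean of all tested compounds plus 3 SD, cutoff set per screening run, cut at about 20% in these data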;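 note: peak over basal fluorescence ratio from a 100 s FLIPR kinetic read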
TAAR1 nonsel count – counter-screen for TAAR1 antagonists: nonselective antagonists; shares compounds with TAAR1 antagonist; counterscreen cell line, calcium fluorescence, antagonist mode; inhibition, % at 3 µM; 77% of 2,400 active; AID 651780; in the data active = inhibition above about 22%;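 note: CHO-Ga16 host cells stimulated with ATP at an EC80 level; 0% = agonist EC80 plus vehicle and 100% = vehicle without agonist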
TAAR1 ant conf – human TAAR1 antagonism, confirmed | shares compounds with TAAR1 antagonist | inhibition, % at 3 µM | 40% of 2,400 active | TAAR1-expressing cells, fluorescence antagonist read-out; in the data active = inhibition above about 49%;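 note: CHO-Ga16 host cells challenged with agonist PEA near its EC80; 0% = agonist at EC80 plus vehicle and 100% = vehicle with no agonist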
Ga16 ag counter – nonselective Ga16 agonism, counter-screen; activation, % at 3 µM; Ga16-expressing cells, calcium fluorescence, agonist counterscreen; shares compounds with TAAR1 antagonist; 18% of 2,400 active; in the data active = activation above about 12%;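 note: 0% = vehicle wells and 100% = saturating stimulus response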
TAAR1 ag counter – counter-screen for human TAAR1 antagonists: TAAR1 agonists. 2% of 2,400 active. activation, % at 3 µM. hTAAR1 cell line, fluorescence activation, agonist mode. shares compounds with TAAR1 antagonist. AID 651955; in the data active = activation above about 37%;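 note: CHO cells stably expressing TAAR1 with calcium dye readout; 0% = DMSO vehicle and 100% = full agonist response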
The depositor's hits bear a star; nt = not tested or not shown. Hits are enriched below; roughly 2.3% of the tested compounds scored in any of these assays.

SMILES	TAAR1 agonist	V1aR counter	OXTR potentiator	TAAR1 antagonist	OXTR agonist	TAAR1 nonsel count	TAAR1 ant conf	Ga16 ag counter	TAAR1 ag counter
COc1ccc(Nc2nc(-c3ccccc3)nc3ccccc23)cc1S(=O)(=O)N1CCOCC1	22	1	-10	72*	1	35*	57*	13*	11
Cc1ccc(C2c3[nH]c4ccccc4c3C[C@H]3C(=O)N(c4ccccc4C(=O)NCCCN4CCOCC4)C(=O)N23)cc1 (stereo partly specified)	10	3	-7	53*	3	26*	32	5	5
O=C1CC2c3cc(-c4cc5ccccc5o4)ccc3CCN2C(=O)CN1Cc1ccccc1 (stereo unspecified)	5	nt	nt	54*	nt	27*	40	5	6
CC(=O)Nc1ccc(S(=O)(=O)N(C)CC(=O)OCC(=O)NCc2ccco2)cc1	3	0	-5	4	2	nt	nt	nt	nt
CCN(CC)S(=O)(=O)c1ccc(N2CCOCC2)c(NC(=O)c2ccc3ccccc3c2)c1	-1	0	-3	-11	-1	nt	nt	nt	nt
CC1(C)Cn2c(nc(=O)c3c2NCN(CCc2ccccc2)C3)S1	nt	0	-16	nt	0	nt	nt	nt	nt
O=C(COC(=O)c1ccccc1SCC(=O)N1CCCC1)Nc1ccccc1	5	5	-17	18	3	nt	nt	nt	nt
CC(C)(C)c1ccc(OCc2ccc(C(=O)N/N=C/c3ccc([N+](=O)[O-])cc3)o2)cc1	13	1	-3	53*	1	31*	44	5	8
COC(=O)c1cccc(N2C(=O)C[C@](Sc3ccc(C)cc3)(C(=O)OC)[C@H]2c2ccccc2)c1	7	nt	nt	82*	nt	32*	55*	5	2
COc1ccc(CCNC(=O)c2ccc(-c3cccc([N+](=O)[O-])c3)o2)cc1OC	25	0	-14	60*	-1	28*	46	15*	14
COC(=O)C(Nc1ccccc1Cl)(c1cc(C)c(O)c(C)c1)C(F)(F)F (stereo unspecified)	8	0	-12	83*	-2	8	40	4	8
CCCCCc1cc(=O)oc2c(C(CCN3CCCCC3)c3ccc(OC)cc3)c(OC)cc(OC)c12 (stereo unspecified)	30	1	2	7	5	nt	nt	nt	nt
Nc1nc2c(ncn2[C@@H]2O[C@H](C(=O)NC3CCCCC3)[C@@H](O)[C@H]2O)c(=O)[nH]1	3	nt	nt	-12	nt	nt	nt	nt	nt
CN(c1ccc(OCC(=O)OCC(=O)c2c(N)n(C)c(=O)n(C)c2=O)cc1)S(=O)(=O)c1ccc2ccccc2c1	15	1	-6	77*	1	35*	56*	9	10
COc1ccc(-c2cc(C(=O)N3CCCCCC3)c3ccccc3n2)c(OC)c1	1	-1	-6	35	-1	nt	nt	nt	nt
C[C@H](CO)N1C[C@H](C)[C@H](CN(C)C(=O)Nc2cccc(C(F)(F)F)c2)OCc2cnnn2CCCC1=O	1	nt	nt	15	nt	nt	nt	nt	nt
Cc1ccccc1NC(NC(=O)c1cccs1)C(Cl)(Cl)Cl (stereo unspecified)	13	0	-5	52*	1	20	38	13*	16
CC(/C=C1\SC(=Nc2cccnc2)NC1=O)=C\c1ccccc1	5	0	-8	62*	0	29*	56*	7	7
CC(=O)c1c(C)[nH]c(C(=O)OCC(=O)Nc2ccc(Cl)c(S(=O)(=O)N(C)C)c2)c1C	12	8	-7	68*	5	28*	48	12*	11
COc1cc2[nH]c(=O)n(C3CCCCC3)c(=O)c2cc1OC	7	-1	-6	-26	0	nt	nt	nt	nt
C=CC[C@H](CC(=O)N[C@H](CO)Cc1ccccc1)C(=O)N[C@@H](COC(=O)[C@@H](CC=C)CC(=O)OC(C)(C)C)Cc1c[nH]c2ccccc12	23	1	-8	63*	0	30*	37	4	4
Cc1cccc(-c2ccc(O)cc2CN2CCN(c3ncc(Cc4ccccc4)cn3)CC2)c1	-1	nt	nt	-32	nt	nt	nt	nt	nt
O=C(CCS(=O)(=O)c1ccc(Cl)cc1)NCCN1C(=O)S/C(=C\c2ccccc2F)C1=O	14	12	-15	71*	15	38*	38	11	7
Cc1nn(-c2ccccc2)c(C)c1C(=O)OCC(=O)N1c2ccccc2NC(=O)C1(C)C	19	1	-21	71*	-2	40*	53*	9	9
CCCCNc1c(-c2cccc(-c3cc(C(C)=O)cs3)c2)nc2cc(C)ccn12	14	0	-10	78*	-2	31*	53*	11	10
SMILES	TAAR1 agonist	V1aR counter	OXTR potentiator	TAAR1 antagonist	OXTR agonist	TAAR1 nonsel count	TAAR1 ant conf	Ga16 ag counter	TAAR1 ag counter
O=C(NN=C1CCCC1)c1sc2ccccc2c1Cl	0	0	-9	1	-1	nt	nt	nt	nt
O=C(Nc1ccc(Cl)cc1)N(Cc1cccs1)Cc1cccs1	14	4	-16	71*	-1	29*	45	5	1
Cc1cc(C)c(C#N)c(N2CCN(CCOc3ccc(Cl)cc3)CC2)n1	9	0	-8	57*	-1	34*	31	6	3
CCOC(=O)c1cc(-c2ccccc2)nn1CC1CC(c2ccc(Cl)cc2)=NO1 (stereo unspecified)	13	-1	-16	80*	0	24*	47	6	3
O=C(NC1CC1)c1ccc(Cl)c(S(=O)(=O)N2CCOCC2)c1	1	1	-8	-5	1	nt	nt	nt	nt
O=C(/C=C/c1cccc(Oc2ccccc2)c1)N1CCOCC1	9	6	-11	-3	0	nt	nt	nt	nt
COc1ccc(OC)c(NC(=O)c2cc(S(=O)(=O)N(C)C)ccc2N2CCCC2)c1	1	-1	1	-7	-2	nt	nt	nt	nt
Cc1cccc(C(=O)OCC(=O)Nc2c(C)nn(-c3ccccc3)c2C)c1O	7	2	-9	27	0	nt	nt	nt	nt
CN(CC(=O)Nc1cccc(F)c1)C(=O)c1cn(-c2ccccc2)nc1-c1cccs1	8	3	-16	65*	3	32*	40	7	6
Cc1cccc(NC(=O)C2CCCN(C(=O)Nc3ccc(F)cc3)C2)c1 (stereo unspecified)	-2	-2	-8	17	-2	nt	nt	nt	nt
O=C(CSc1c(Cl)cccc1Cl)N1CCC(c2nc3ccccc3s2)CC1	18	4	-18	59*	4	44*	50*	12*	11
CCc1nc2ccc(Cc3ccc4nc(CC)[nH]c4c3)cc2[nH]1	2	0	-10	-14	-1	nt	nt	nt	nt
C=CCNc1nc(N(c2ccccc2)c2ccccc2)nc(-n2ccnc2)n1	37	0	-4	95*	-1	47*	84*	10	18

Source: PubChem BioAssay
